In ChEMBL document CHEMBL1949631, “Novel 3-phenylpiperidine-4-carboxamides as highly potent and orally long-acting neurokinin-1 receptor antagonists with reduced CYP3A induction” (Bioorg Med Chem, 2012):

Tests used:
Substance-P receptor = Substance-P receptor (Homo sapiens, UniProt P25103); assay: Displacement of [125I]BH-SP from tachykinin NK1 receptor in human IM9 cells after 30 mins by scintillation counting; type: cell-based, IM-9
How it was run: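 Receptor membranes from human IM-9 lymphoblasts (grown 3 days, homogenised, spun 40,000 g) in 50 mM Tris-HCl pH 7.4 with 0.02% BSA, protease inhibitors and 3 mM MnCl2. Incubated with [125I]BH-SP (final 130 pM) for 30 min at room temperature in 0.2 mL. Nonspecific binding defined with 2×10^-6 M SP. Read by rapid GF/C filtration (PEI-soaked filters), three washes, scintillation counting.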

Cavia porcellus [1] = assay: Inhibition of GR73632-induced increase in locomotor activity in Hartley guinea pig at 0.3 mg/kg, iv after 5 mins relative to control; type: functional
How it was run: (§1)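 Male Hartley guinea pigs, 6–8 per group. Compound or vehicle in DMA-PEG400 (1:1, v/v), 0.5 mL/kg, given intravenously just before intracerebroventricular infusion of the NK1 agonist […]. %inh. is taken from activity counts relative to vehicle-treated and sham-infused groups. Values are averages of 5–10 independent experiments.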

[2] = (§2) Metabolic stability in human liver microsomes assessed as parent compound remaining at 1 uM after 15 to 30 mins by HPLC analysis; type: ADME, Microsome; conditions: liver microsomes, read-out: Stability
How it was run: (§3)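 Compound at 1 μM incubated with human liver microsomes for 15 and 30 min under standard conditions. Remaining parent compound quantified by HPLC and expressed as μL/mg/min.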

Cavia porcellus [3] = assay: Inhibition of GR73632-induced increase in locomotor activity in Hartley guinea pig at 0.1 mg/kg, iv after 5 mins relative to control; type: functional; how it was run: as §1
Cavia porcellus [4] = assay: Inhibition of GR73632-induced increase in locomotor activity in po dosed Hartley guinea pig after 1 hr; type: functional; conditions: read-out: ID50 (the source's name)
How it was run: (§4)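 Male Hartley guinea pigs, 6–8 per group, dosed orally with compound suspended in 0.5% methylcellulose (2 mL/kg), or vehicle, 0.75 h (1 h line) or 23.75 h (24 h line) before intracerebroventricular […] infusion. %inh. comes from locomotor counts corrected for the sham-infused group against the vehicle control. ID50 and 95% CI come from linear regression of the dose–response.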

Cavia porcellus [5] = assay: Inhibition of GR73632-induced increase in locomotor activity in po dosed Hartley guinea pig after 24 hrs; type: functional; conditions: read-out: ID50 (the source's name); how it was run: as §4
Liver microsomes = assay: as §2; type: ADME, Microsome; conditions: microsomes, 1 µM; how it was run: as §3
[6] = Oral bioavailability in dog at 1 mg/kg; type: ADME, organism-based, Canis lupus familiaris; conditions: in vivo
How it was run: (§5)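 Single oral dose of 1 mg/kg. Blood concentration–time curve used to derive AUC, mean residence time and bioavailability.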

[7] = AUC (0 to 24 hrs) in monkey at 1 mg/kg, po; type: ADME, organism-based, Macaca mulatta; design: time < 24 hr, dose 1 mg/kg, route oral; conditions: rhesus monkey, plasma; how it was run: as §5
[8] = Mean residence time in rat at 1 mg/kg, po; type: ADME, organism-based; design: dose 1 mg/kg, route oral; conditions: in vivo; how it was run: as §5
[9] = Metabolic stability in guinea pig microsomes; type: ADME, Cavia porcellus, Microsome
[10] = Metabolic stability in rat microsomes; type: ADME, Microsome
[11] = Metabolic stability in dog microsomes; type: ADME, Canis lupus familiaris, Microsome
[12] = AUC (0 to 24 hrs) in rat at 1 mg/kg, po; type: ADME, organism-based; design: time < 24 hr, dose 1 mg/kg, route oral; conditions: plasma; how it was run: as §5
[13] = AUC (0 to 24 hrs) in guinea pig at 1 mg/kg, po; type: ADME, organism-based, Cavia porcellus; design: time < 24 hr, dose 1 mg/kg, route oral; conditions: plasma; how it was run: as §5
[14] = Mean residence time in monkey at 1 mg/kg, po; type: ADME, organism-based, Macaca mulatta; design: dose 1 mg/kg, route oral; conditions: rhesus monkey, in vivo; how it was run: as §5
[15] = Mean residence time in dog at 1 mg/kg, po; type: ADME, organism-based, Canis lupus familiaris; design: dose 1 mg/kg, route oral; conditions: in vivo; how it was run: as §5
[16] = AUC (0 to 24 hrs) in dog at 1 mg/kg, po; type: ADME, organism-based, Canis lupus familiaris; design: time < 24 hr, dose 1 mg/kg, route oral; conditions: plasma; how it was run: as §5
[17] = Oral bioavailability in guinea pig at 1 mg/kg; type: ADME, organism-based, Cavia porcellus; conditions: in vivo; how it was run: as §5
[18] = Oral bioavailability in rat at 1 mg/kg; type: ADME, organism-based; conditions: in vivo; how it was run: as §5
[19] = Mean residence time in guinea pig at 1 mg/kg, po; type: ADME, organism-based, Cavia porcellus; design: dose 1 mg/kg, route oral; conditions: in vivo; how it was run: as §5
[20] = target: T1, Nuclear receptor subfamily 1 group I member 2 (Homo sapiens, UniProt O75469); assay: Induction of human PXR-mediated CYP3A activity at 10 uM
T1 sequence (O75469 whole entry): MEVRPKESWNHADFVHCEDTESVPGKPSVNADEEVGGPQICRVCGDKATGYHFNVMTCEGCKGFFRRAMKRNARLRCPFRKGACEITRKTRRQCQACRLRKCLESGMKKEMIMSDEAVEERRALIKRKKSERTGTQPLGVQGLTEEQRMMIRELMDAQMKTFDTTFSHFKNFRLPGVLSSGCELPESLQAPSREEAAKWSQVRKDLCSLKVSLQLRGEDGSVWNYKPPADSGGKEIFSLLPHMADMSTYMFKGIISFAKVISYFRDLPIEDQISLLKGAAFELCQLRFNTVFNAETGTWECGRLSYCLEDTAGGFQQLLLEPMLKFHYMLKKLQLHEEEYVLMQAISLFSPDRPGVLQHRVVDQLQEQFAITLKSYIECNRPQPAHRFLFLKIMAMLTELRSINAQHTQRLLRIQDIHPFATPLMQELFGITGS

[21] = Metabolic stability in monkey microsomes; type: ADME, Macaca mulatta, Microsome; conditions: rhesus monkey
[22] = Oral bioavailability in monkey at 1 mg/kg; type: ADME, organism-based, Macaca mulatta; conditions: rhesus monkey, in vivo; how it was run: as §5

Sequence of Substance-P receptor (P25103 whole entry): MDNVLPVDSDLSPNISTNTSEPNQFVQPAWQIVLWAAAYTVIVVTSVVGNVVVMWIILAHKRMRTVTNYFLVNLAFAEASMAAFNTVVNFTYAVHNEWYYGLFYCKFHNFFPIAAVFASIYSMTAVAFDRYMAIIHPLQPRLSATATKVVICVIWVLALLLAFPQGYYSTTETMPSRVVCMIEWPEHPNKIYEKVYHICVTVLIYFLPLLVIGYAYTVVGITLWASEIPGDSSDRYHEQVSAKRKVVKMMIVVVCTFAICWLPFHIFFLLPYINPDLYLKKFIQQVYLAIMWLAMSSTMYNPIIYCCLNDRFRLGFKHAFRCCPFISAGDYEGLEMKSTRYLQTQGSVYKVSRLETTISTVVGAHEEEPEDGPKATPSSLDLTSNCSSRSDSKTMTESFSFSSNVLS

| SMILES | IC50 (Substance-P receptor) | inhibition in vivo at 0.3 mg/kg (Cavia porcellus [1]) | microsomal CLint at 1 µM [2] | also measured |
| --- | --- | --- | --- | --- |
| CC(=O)N1CCC(C(=O)N2CC[C@H](C(=O)N(C)Cc3cc(C(F)(F)F)cc(C(F)(F)F)c3)[C@@H](c3ccc(C)cc3)C2)CC1 (racemic) | 0.18 nM |  |  |  |
| CC(=O)N1CCC(C(=O)N2CCC(C(=O)N(C)Cc3cc(C(F)(F)F)cc(C(F)(F)F)c3)=C(c3ccccc3)C2)CC1 | 0.17 nM |  |  |  |
| CNC(=O)C(=O)N1CC[C@H](C(=O)N(C)Cc2cc(C(F)(F)F)cc(C(F)(F)F)c2)[C@@H](c2ccc(F)cc2C)C1 (racemic) | 0.11 nM | 51.5% | 115 µL/min/mg |  |
| CC(=O)N1CCC(C(=O)N2CC[C@H](C(=O)N(C)Cc3cc(C(F)(F)F)cc(C(F)(F)F)c3)[C@@H](c3ccc(F)cc3)C2)CC1 (racemic) | 0.052 nM | 41.4% |  |  |
| CC(=O)N1CCC(C(=O)N2CC[C@@H](C(=O)N(C)Cc3cc(C(F)(F)F)cc(C(F)(F)F)c3)[C@H](c3ccccc3)C2)CC1 (racemic) |  | 72.1% |  |  |
| Cc1cc(F)ccc1[C@H]1CN(C(=O)C(N)=O)CC[C@@H]1C(=O)N(C)[C@H](C)c1cc(C(F)(F)F)cc(C(F)(F)F)c1 | 0.2 nM |  | 57 µL/min/mg | inhibition in vivo at 0.1 mg/kg (Cavia porcellus [3]): 43.1% |
| CC(=O)N1CCC(C(=O)N2CC[C@H](C(=O)N(C)Cc3cc(C(F)(F)F)cc(C(F)(F)F)c3)[C@@H](c3ccccc3C)C2)CC1 (racemic) | 0.032 nM | 60.1% |  |  |
| CC(=O)N1CC[C@H](C(=O)N(C)Cc2cc(C(F)(F)F)cc(C(F)(F)F)c2)[C@H](c2ccccc2)C1 (racemic) | 3.2 nM |  |  |  |
| CONC(=O)N1CC[C@H](C(=O)N(C)Cc2cc(C(F)(F)F)cc(C(F)(F)F)c2)[C@@H](c2ccc(F)cc2C)C1 (racemic) | 0.073 nM |  |  | inhibition in vivo at 0.1 mg/kg (Cavia porcellus [3]): -23.9% |
| CN(Cc1cc(C(F)(F)F)cc(C(F)(F)F)c1)C(=O)[C@@H]1CCNC[C@H]1c1ccccc1 (racemic) | 2.6 nM |  |  |  |
| CC(=O)NCC(=O)N1CC[C@H](C(=O)N(C)Cc2cc(C(F)(F)F)cc(C(F)(F)F)c2)[C@@H](c2ccc(F)cc2C)C1 (racemic) | 0.043 nM | 48.9% | 59 µL/min/mg |  |
| Cc1cc(F)ccc1[C@H]1CN(C(=O)C(N)=O)CC[C@@H]1C(=O)N(C)Cc1cc(C(F)(F)F)cc(C(F)(F)F)c1 | 0.02 nM |  | 30 µL/min/mg | ED50 (Cavia porcellus [4]): 0.14 mg/kg; inhibition in vivo at 0.1 mg/kg (Cavia porcellus [3]): 88.8%; ED50 (Cavia porcellus [5]): 0.72 mg/kg |
| Cc1cc(F)ccc1[C@H]1CN(C(=O)C(=O)NO)CC[C@@H]1C(=O)N(C)Cc1cc(C(F)(F)F)cc(C(F)(F)F)c1 (racemic) | 0.046 nM |  | 2 µL/min/mg | inhibition in vivo at 0.1 mg/kg (Cavia porcellus [3]): -15.5% |
| CC(=O)N1CC[C@@H](C(=O)N(C)Cc2cc(C(F)(F)F)cc(C(F)(F)F)c2)[C@H](c2ccccc2)C1 (racemic) | 2.6 nM |  |  |  |
| Cc1cc(F)ccc1[C@H]1CN(C(=O)C(N)=O)CC[C@@H]1C(=O)N(C)Cc1cc(C(F)(F)F)cc(C(F)(F)F)c1 (racemic) | 0.052 nM | 86.7% |  | Stability (Liver microsomes): 40 µL/min/mg |
| CNC(=O)N1CC[C@H](C(=O)N(C)Cc2cc(C(F)(F)F)cc(C(F)(F)F)c2)[C@@H](c2ccc(F)cc2C)C1 (racemic) | 0.048 nM | 80% | 199 µL/min/mg |  |
| CC(=O)N1CCC(C(=O)N2CC[C@H](C(=O)N(C)Cc3cc(C(F)(F)F)cc(C(F)(F)F)c3)[C@@H](c3ccccc3C(C)C)C2)CC1 (racemic) | 0.21 nM |  |  |  |
| CC(=O)N1CCC(C(=O)N2CC[C@@H](C(=O)NCc3cc(C(F)(F)F)cc(C(F)(F)F)c3)[C@H](c3ccccc3)C2)CC1 (racemic) | 2.7 nM |  |  |  |
| Cc1cc(F)ccc1[C@H]1CN(C(=O)C(N)=O)CC[C@@H]1C(=O)N(C)[C@@H](C)c1cc(C(F)(F)F)cc(C(F)(F)F)c1 |  |  | 2 µL/min/mg | bioavailability [6]: 40%; AUC(0-t) at 24 h [7]: 1.04 µg·h/mL; MRT [8]: 4.5 h; Stability [9]: 3 µL/min/mg; Stability [10]: 13 µL/min/mg; Stability [11]: 0 µL/min/mg; AUC(0-t) at 24 h [12]: 0.521 µg·h/mL; AUC(0-t) at 24 h [13]: 1.07 µg·h/mL; MRT [14]: 6.4 h; MRT [15]: 6.5 h; ED50 (Cavia porcellus [4]): 0.1 mg/kg; AUC(0-t) at 24 h [16]: 2.15 µg·h/mL; bioavailability [17]: 83%; bioavailability [18]: 29%; MRT [19]: 7.5 h; inhibition in vivo at 0.1 mg/kg (Cavia porcellus [3]): 78.9%; Activity [20]: 3%; Stability [21]: 14 µL/min/mg; ED50 (Cavia porcellus [5]): 0.57 mg/kg; bioavailability [22]: 38% |
| CC(=O)N1CCC(C(=O)N2CC[C@H](C(=O)N(C)Cc3cc(C(F)(F)F)cc(C(F)(F)F)c3)[C@@H](c3ccc(F)cc3C)C2)CC1 (racemic) | 0.047 nM | 105% | 111 µL/min/mg | Activity [20]: 2% |
| CN(Cc1cc(C(F)(F)F)cc(C(F)(F)F)c1)C(=O)[C@H]1CCNC[C@H]1c1ccccc1 (relative stereo) | 5.6 nM |  |  |  |
| CC(=O)NCC(=O)N1CC[C@@H](C(=O)N(C)Cc2cc(C(F)(F)F)cc(C(F)(F)F)c2)[C@H](c2ccccc2)C1 (racemic) | 12 nM |  |  |  |
| Cc1cc(F)ccc1[C@H]1CN(C(N)=O)CC[C@@H]1C(=O)N(C)Cc1cc(C(F)(F)F)cc(C(F)(F)F)c1 (racemic) | 0.035 nM | 80.3% | 112 µL/min/mg |  |
| CC(=O)N1CCC(C(=O)N2CC[C@H](C(=O)N(C)Cc3cc(C(F)(F)F)cc(C(F)(F)F)c3)[C@@H](c3cccc(C)c3)C2)CC1 (racemic) | 0.14 nM |  |  |  |
| CCc1ccccc1[C@H]1CN(C(=O)C2CCN(C(C)=O)CC2)CC[C@@H]1C(=O)N(C)Cc1cc(C(F)(F)F)cc(C(F)(F)F)c1 (racemic) | 0.064 nM |  |  |  |
| Cc1cc(F)ccc1[C@@H]1CN(C(=O)C(N)=O)CC[C@H]1C(=O)N(C)Cc1cc(C(F)(F)F)cc(C(F)(F)F)c1 | > 100 nM |  |  |  |
